STEP block: STEP (human) phosphatase inhibition | inhibition, % at 20 µM | P54829 | 360,000 tested, 0.25% active | recombinant STEP, OMFP fluorogenic substrate, fluorescence;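 active = inhibition at 20 µM, scaled per plate between control wells, above about 37%, limit read from the data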;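 note: 0% = DMSO with enzyme and substrate and 100% = substrate only without enzyme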
Target sequence (P54829 whole entry, looked up): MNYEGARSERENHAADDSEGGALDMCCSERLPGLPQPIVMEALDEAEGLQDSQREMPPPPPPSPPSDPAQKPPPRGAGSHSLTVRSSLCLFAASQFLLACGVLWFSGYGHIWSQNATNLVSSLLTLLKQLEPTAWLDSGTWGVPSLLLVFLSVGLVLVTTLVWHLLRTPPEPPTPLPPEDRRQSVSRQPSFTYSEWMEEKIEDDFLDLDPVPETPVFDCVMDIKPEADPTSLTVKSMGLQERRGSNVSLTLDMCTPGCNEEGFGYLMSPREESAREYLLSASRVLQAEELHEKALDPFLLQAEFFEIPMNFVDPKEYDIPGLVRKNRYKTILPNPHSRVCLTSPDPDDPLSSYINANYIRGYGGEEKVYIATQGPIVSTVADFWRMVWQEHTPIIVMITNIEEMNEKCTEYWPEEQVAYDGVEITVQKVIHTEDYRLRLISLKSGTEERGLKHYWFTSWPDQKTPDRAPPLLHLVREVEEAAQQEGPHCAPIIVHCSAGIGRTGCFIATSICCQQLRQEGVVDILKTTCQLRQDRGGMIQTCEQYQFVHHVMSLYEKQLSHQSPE
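Measure: Control-normalized % inhibition with plate pattern correction | Test system: STEP phosphatase, cell-free reaction | Medium: pH 6.0 Bis-Tris with DTT and Tween 20 | Technique: Fluorescence, 480/540 nm | Times: Reaction 20 min, ambient temperature | Doses: Single compound dose of 20 µM, 1% DMSO final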
LMPTP inh: blocks human LMPTP phosphatase; P24666; recombinant LMPTP-A, OMFP fluorogenic substrate, fluorescence intensity; inhibition, % at 20 µM; 360,000 tested, 0.22% active; AID 651560;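 active = compounds that cut the enzyme signal by at least half of the control window in the single-dose screen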;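 note: plate controls were DMSO wells with enzyme plus substrate for no effect and substrate without enzyme for full effect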
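Test system: LMPTP-A, protein tyrosine phosphatase of low molecular weight; Input: 0.625 nM enzyme; Incubation: 50 min dark incubation at room temperature; Signal: endpoint fluorescence intensity from OMFP dephosphorylation; Read-out basis: % inhibition versus control wells.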
DNMT1 inh: DNMT1 (human) enzyme inhibition; DNMT1 molecular beacon, Hinp1I cleavage, fluorescence; 360,000 tested, 0.83% active; inhibition (reported as % activation of signal), % at 10 µM; AID 588458; in the data active = inhibition above about 50%
Scp-1 inhibitor: Scp-1 (human) phosphatase inhibition | Q9GZU7 | inhibition, % at 20 µM | Recombinant Scp1, phosphopeptide, malachite green phosphate absorbance | 340,000 tested, 0.88% active | AID 493091;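 active = inhibition above about 50% at 20 µM, limit read from the data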;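 note: plate controls were DMSO wells with enzyme for no effect and wells lacking enzyme for full effect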
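Material – SCP-1 phosphatase catalytic domain, residues 76-261 · Buffer or medium – Acidic Tris acetate buffer with magnesium and detergent · Also added – Phospho 17-mer peptide substrate · Compound – single 20 µM dose, 1% DMSO · Times – 45 min room-temperature reaction, 5 min colour, 30 min stabiliser · Technique – Phosphate-binding colour reagent, absorbance read at 630 nm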
NadD inh: inhibitors of Staphylococcus aureus NadD; inhibition, % at 20 µM; 360,000 tested, 0.78% active; AID 602399; purified NadD enzyme, colorimetric absorbance read-out; in the data active = inhibition above about 26%
SUMO1-SIM PPI: modulators of human SUMO1-mediated protein-protein interactions; P63165; SUMO1 binding to a labelled peptide, TR-FRET, 1 h; inhibition, % at 20 µM; 360,000 tested, 0.33% active; in the data active = inhibition above about 37%
Scp1 confirm: confirmation of human Scp-1 phosphatase inhibitors. 2,500 tested, 61% active. recombinant SCP-1 catalytic domain, phosphate release, malachite green absorbance. inhibition, % at 20 µM. shares compounds with Scp-1 inhibitor. AID 540281;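 note: plate controls were DMSO with enzyme for no effect and buffer wells lacking enzyme for full effect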
MG interference: counter-screen for Scp-1 inhibitors: colorimetric interference. 2,500 tested, under 10 active. Colorimetric interference counterscreen, malachite green absorbance 630 nm. shares compounds with Scp-1 inhibitor. apparent inhibition (interference), % at 20 µM;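 note: compounds added after enzyme reaction finished so only phosphate colour detection is probed; plate controls were DMSO wells with completed Scp-1 reaction for no effect and substrate wells lacking enzyme for full effect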
Scp1 DSF: Scp-1 (human) binding by thermal shift; 1,500 tested, 25% active; thermal shift relative to vanadate control, % at 40 µM; AID 540329; shares compounds with Scp-1 inhibitor; Recombinant SCP1, Sypro Orange thermal shift Tm;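 active = substances whose mean melting-temperature shift, as a percentage of the reference inhibitor's shift, reaches about 5.3%, limit read from the data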;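 note: 0% = Tm of DMSO wells and 100% = Tm with sodium orthovanadate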
Active calls of the source: *; / = no result shown; ! = not confirmed by another sample. Most compounds without a hit are left out; they make up all but 2.4% or so of the library.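 Rule for the calls, unless noted: active = inhibition of at least 30% at 20 µM; inactive = the rest.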

SMILES | STEP block | LMPTP inh | DNMT1 inh | Scp-1 inhibitor | NadD inh | SUMO1-SIM PPI | Scp1 confirm | MG interference | others
Cc1ccccc1-c1cc2nc(Oc3ccc4c(c3)OCO4)n(C)c(=O)c2s1 | 2.9 | 4.2 | -3.5 | / | 4.7 | -29.5 | / | /
O=c1[nH][nH]c(=O)c2cc([N+](=O)[O-])ccc12 | -3.9 | 0.0 | -2.1 | 50.2*! | 4.1 | -30.2 | -11.5 | -12.0
CCOCCCNC(=O)Cn1cc2c(n1)CCCC2 | -1.4 | 0.1 | -1.8 | 75.1* | 5.0 | -2.6 | -3.8 | -4.6
CC(NC(=O)COC(=O)c1cccc(S(=O)(=O)N2CCCC2)c1)c1ccccc1 (stereo not given) | -1.2 | -1.6 | 0.5 | 53.0* | -3.1 | -1.3 | -12.6 | -17.0
CC(=O)c1ccc(C(=O)Nc2nnc(-c3ccc(Cl)cc3)o2)cc1 | 6.3 | 6.9 | 1.7 | 53.6* | 9.0 | 16.4 | 43.1* | -16.9 | Scp1 DSF=1.5
CCOc1ccc(NC(=O)COC(=O)c2cccnc2)cc1 | -4.6 | -1.2 | -1.8 | -3.4 | 0.5 | 1.9 | / | /
Cc1ccc(/C=N/n2c(-c3cccc(Cl)c3)n[nH]c2=S)o1 | 1.9 | -0.5 | -4.2 | -6.2 | 4.9 | -5.9 | / | /
CN=CC1=C(O)c2ccccc2C1=O | -2.6 | -0.2 | 3.7 | -6.8 | -1.3 | -12.0 | / | /
COc1ccc(CN(C)c2ncnc3sccc23)c(OC)c1OC | -0.1 | 1.8 | -3.3 | 0.1 | -0.3 | 0.5 | / | /
Cc1ccn2cc(CCNC(=O)C3CC=CCC3C(=O)O)nc2c1 (stereo not given) | -2.3 | -4.8 | -1.4 | 55.0* | -6.7 | -3.6 | -6.2 | -4.6
O=C(CN1CCc2ccccc21)NCc1ccc2c(c1)OCO2 | -2.0 | 0.7 | -8.0 | -0.9 | -2.3 | 22.0 | / | /
C[N+]1(CC(=O)OCCCc2ccccc2)CCCC1 | -0.5 | -1.5 | -1.1 | 61.9* | 12.0 | -3.1 | 82.4* | -18.6 | Scp1 DSF=-26.1
CCc1n(CC(O)COCC2CC=CCC2)c2ccccc2[n+]1C (stereo not given) | 3.2 | -0.7 | 0.4 | 3.8 | 0.2 | -0.8 | / | /
CCOC(=O)c1nc(Nc2cc(C)cc(C)c2)c2ccccc2n1 | -2.0 | 1.6 | -3.2 | -5.1 | 1.2 | -2.6 | / | /
Cc1ccc(N=C2NC(=O)S/C2=C\c2ccco2)cc1 | 34.6 | 62.8* | 3.8 | 97.4* | -0.1 | -3.2 | 56.9* | -13.1 | Scp1 DSF=3.8
Cc1ccc(S(=O)(=O)N2CCC(C(=O)NCCCOC(C)C)CC2)cc1 | 2.3 | -0.1 | 1.6 | -4.6 | -7.2 | -2.2 | / | /
Cc1ccc2nc(-c3ccc(N4C(=NC(=O)CCC(=O)O)SC5CS(=O)(=O)CC54)cc3)sc2c1 (stereo not given) | -0.4 | 2.3 | 56.2* | 51.3* | 16.7 | 9.1 | 55.3* | -13.1 | Scp1 DSF=-4.0
Cc1cc(C(=O)N/N=C/c2cccc(OC(=O)c3cccc(Br)c3)c2)n[nH]1 | -0.4 | 0.1 | 4.8 | -7.6 | 13.8 | 1.5 | / | /
COc1ccc(CCC(C)NCc2ccccc2OC)cc1 (stereo not given) | -0.6 | -2.7 | -4.3 | -3.7 | -5.0 | -2.1 | / | /
CC(=O)Oc1cccc(N2C(=O)c3cccc4c([N+](=O)[O-])ccc(c34)C2=O)c1 | 0.7 | 0.1 | 22.8 | -8.6 | -2.2 | -23.9 | / | /
Cc1cccc(OS(=O)(=O)NC(=O)OCC2CCCN3CCCCC23)c1 (stereo not given) | 0.4 | -1.1 | -1.0 | -3.1 | -1.6 | -1.4 | / | /
O=C(NC(=S)Nc1cc(S(=O)(=O)N2CCOCC2)ccc1O)c1ccco1 | 1.8 | -0.6 | -0.9 | -11.6 | -3.7 | 6.4 | / | /
COc1ccc(S(=O)(=O)/N=C2/NC(=O)/C(=C\c3ccco3)S2)cc1 | 1.1 | -1.4 | 23.4 | 0.5 | 2.4 | 8.5 | / | /
N[C@@H](C(=O)N[C@@H]1C(=O)N2C(C(=O)O)=C(Cl)CS[C@H]12)c1ccccc1 | 5.9 | 2.1 | 20.6 | 57.2* | 12.8 | 10.6 | 59.9* | -16.7 | Scp1 DSF=7.4*

Screening data deposited in PubChem BioAssay by Sanford-Burnham Center for Chemical Genomics.
